# According to PMC4091680 (Bioorganic & medicinal chemistry, 2014):
# Experiments:
# [1] = tested on: tubulin (colchicine site); experiment: Inhibition of [3H]colchicine binding to tubulin; design: species or system bovine; details: for Inhibition of colchicine binding % Inhibition ± SD: tubulin 1 µM, colchicine 5 µM
# Outline: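 Purified bovine brain tubulin at 0.1 mg/mL (1.0 µM) was incubated 10 min at 37 °C with 5.0 µM [3H]colchicine, test compound, 5% (v/v) DMSO and 1.0 M glutamate. Reactions were stopped with 0 °C water, filtered through two stacked DEAE-cellulose filters and washed three times with ice-cold water. Filter-bound radiolabel was counted by liquid scintillation; % inhibition ± SD.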
# [2] = tested on: purified bovine brain tubulin; experiment: Tubulin polymerization assay; format: biochemical
# HL-60 cells [3] = experiment: Flow cytometric cell cycle distribution, HL-60; format: cell-based, human; details: HL-60, 24 h
# Outline: (§1)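 Per assay, 5×10^5 cells were exposed to test compound at several concentrations for 24 h. Cells were then collected, fixed in ice-cold 70% ethanol, lysed in buffer with RNase A and 0.1% Triton X-100, PI-stained and run on a flow cytometer. Phase distribution came from DNA histograms; means ± SEM of three independent experiments.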
# HeLa cells [4] = experiment: Flow cytometric cell cycle distribution, HeLa; format: cell-based, human; details: 24 h
# Outline: as §1
# HeLa cells [5] = experiment: Annexin-V/PI apoptosis assay, HeLa; format: cell-based, human; details: 24 or 48 h
# [6] = tested on: caspase-3 and PARP in HL-60 cells; experiment: Western blot analysis of caspase-3 and PARP; format: cell-based, human; details: HL-60, 24 h and 48 h
# Outline: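 HL-60 cells were treated with test compound at various concentrations and times, washed in ice-cold PBS and lysed on ice 30 min. Lysates were cleared at 15000 × g, 4 °C, 10 min. Per lane, 20 µg protein (BCA) was separated by SDS-PAGE (7.5–15%) and blotted to PVDF. Membranes were blocked with 5% BSA, probed overnight at 4 °C for caspase-3 and PARP, then with peroxidase secondaries and ECL. Reprobing for β-actin checked loading.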
# HL-60 cells [7] = experiment: Annexin-V/PI apoptosis assay, HL-60; format: cell-based, human; details: HL-60, 24 or 48 h
# Raji = experiment: MTT cytotoxicity assay, Raji; format: cell-based, human; details: 48 h
# Outline: (§2)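 Cells grew in RPMI-1640 with 10% FBS, L-glutamine, penicillin and streptomycin at 37 °C, 5% CO2. They were seeded at 10,000/well overnight in 1% FBS medium, then treated 48 h with test compound at 0.1–125 µM; the solvent control was 0.1% DMSO. MTT (0.5 mg/mL final) was added for 4 h, formazan dissolved in DMSO, and absorbance read at 570 nm. Quadruplicates were taken as % of solvent control, IC50 from concentration–response curves.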
# HeLa = experiment: MTT cytotoxicity assay, HeLa; format: cell-based, human; details: 48 h
# Outline: as §2
smiles,measurement,setting,value
"COc1ccc(/C=C\c2cc(OC)c(OC)c(OC)c2)cc1O [CA-4, combretastatin A-4]",Inhibition of colchicine binding % Inhibition ± SD,[1]; compound 1 µM,88 ± 0.3%
same,Inhibition of colchicine binding % Inhibition ± SD,[1]; compound 5 µM,98 ± 0.8%
"COc1ccc(OC)c(NC(=O)/C=C/c2c[nH]c3ccccc23)c1 [Compound 3b, (E)-N-(2,5-Dimethoxyphenyl)-3-(1H-indol-3-yl)acrylamide]",antitubulin activity (in words),[2],inactive
"COc1ccc(NC(=O)/C=C/c2c[nH]c3ccccc23)cc1OC [Compound 3c, (E)-N-(3,4-Dimethoxyphenyl)-3-(1H-indol-3-yl)acrylamide]",antitubulin activity (in words),[2],inactive
"COc1cc(NC(=O)/C=C/c2c[nH]c3ccccc23)cc(OC)c1 [Compound 3d, (E)-N-(3,5-Dimethoxyphenyl)-3-(1H-indol-3-yl)acrylamide]",antitubulin activity (in words),[2],inactive
"COc1cc(NC(=O)/C=C/c2c[nH]c3ccccc23)cc(OC)c1OC [Compound 3e, (E)-3-(1H-Indol-3-yl)-N-(3,4,5-trimethoxyphenyl)acrylamide]",lowest concentration giving increase in G2/M phase cells,HL-60 cells [3],10 µM
same,cells blocked in G2/M,HL-60 cells [3]; 15–30 µM,> 60%
same,lowest concentration giving increase in G2/M phase cells,HeLa cells [4],10 µM
same,cells blocked in G2/M,HeLa cells [4]; 15–30 µM,more than 80%
same,annexin-V+/PI− and annexin-V+/PI+ fractions (apoptosis),HeLa cells [5],concentration- and time-dependent increase
same,inhibition of [3H]colchicine binding (in words),[1]; compound 50 µM,Significant inhibition
same,PARP cleavage,[6],cleavage of its substrate PARP
same,caspase-3 activation (cleaved fragments),[6],induced the activation of caspase-3
same,annexin-V+/PI− and annexin-V+/PI+ fractions (apoptosis),HL-60 cells [7],concentration- and time-dependent increase
"COc1cc(CNC(=O)/C=C/c2c[nH]c3ccccc23)ccc1O [Compound 3g, (E)-N-(4-Hydroxy-3-methoxybenzyl)-3-(1H-indol-3-yl)acrylamide]",activity against Raji cells (in words),Raji,weak activity
"COc1cccc(CNC(=O)/C=C/c2c[nH]c3ccccc23)c1OC [Compound 3h, (E)-N-(2,3-Dimethoxybenzyl)-3-(1H-indol-3-yl)acrylamide]",activity against HeLa cells (in words),HeLa,weak activity
"COc1ccc(CNC(=O)/C=C/c2c[nH]c3ccccc23)c(OC)c1 [Compound 3i, (E)-N-(2,4-Dimethoxybenzyl)-3-(1H-indol-3-yl)acrylamide]",activity against Raji cells (in words),Raji,weak activity
